Shown are actives, neighbours in structure and some others; about 1.4% of the full set was active somewhere.
ZTA DNA inh = ZTA (EBV) inhibition in EBNA-1 counter-screen; P03206; ZTA-DNA binding, fluorescence polarization; inhibition, % at 11 µM; hit rate 0.15% among 320,000; in the data active = inhibition above about 33%
Target sequence (P03206 whole entry, looked up): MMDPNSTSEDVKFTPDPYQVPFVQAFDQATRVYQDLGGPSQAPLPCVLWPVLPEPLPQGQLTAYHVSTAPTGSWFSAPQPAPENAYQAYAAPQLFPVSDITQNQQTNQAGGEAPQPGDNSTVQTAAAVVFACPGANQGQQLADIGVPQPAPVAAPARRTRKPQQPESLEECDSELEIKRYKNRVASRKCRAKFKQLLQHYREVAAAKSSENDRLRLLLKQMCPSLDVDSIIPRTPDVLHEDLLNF
NS3 helicase inh = HCV NS3 helicase inhibition; hit rate 0.56% among 290,000; inhibition, % at 10.9 µM; NS3 helicase DNA unwinding, Cy5 molecular beacon fluorescence;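 active = inhibition above the mean of all tested compounds plus 3 SD, set per campaign, cut at about 35% in these data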;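 also: 0% = DMSO wells and 100% = thioflavine S control wells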
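System: Hepatitis C virus NS3 helicase domain fragment enzyme | Reagent: Annealed dual-labelled DNA beacon duplex, ATP-started | Compound dosing: 10.9 µM single point, 0.8% DMSO | Incubation: 1 h reaction at 25 °C, ATP-initiated | Technique: Cy5 fluorescence | Evaluation: Percent inhibition from t60/t0 fluorescence ratio | Benchmarks: Low DMSO, high thioflavine S at 110 µM | Replication: Singlicate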
EBNA-1 inhibitor = blocks EBNA-1 binding to DNA | EBNA-1 DNA binding, fluorescence polarization | AID 1950 | hit rate 0.34% among 300,000 | inhibition, % at 14.8 µM; in the data active = inhibition above about 28%
CTSL1 counter = blocks F. hepatica cathepsin L1 in PFM18AAP counter-screen. recombinant F. hepatica cathepsin L1, Z-Leu-Arg-MCA fluorescence. inhibition, % at 5.96 µM. hit rate 0.49% among 300,000. AID 1906;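 active = inhibition above the mean of all tested compounds plus 3 SD, set per screening campaign, cut at about 17% in these data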;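 also: 0% = plate median of test compound wells and 100% = 1 µM Z-Phe-Ala-diazomethylketone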
EBNA-1 confirm = EBNA-1 (EBV) inhibition, confirmation; AID 2292; Recombinant EBNA-1 DBD, Cy5-DNA fluorescence polarization; inhibition, % at 14.8 µM; hit rate 35% among 830; shares compounds with EBNA-1 inhibitor;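 active = mean inhibition across replicates above a set limit taken from the earlier primary screen, cut at about 28% in these data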;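 also: plate controls were EBNA-1 protein with DMSO for no effect and wells lacking EBNA-1 for full effect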
ZTA counter trip = counter-screen for EBNA-1 inhibitors: Epstein-Barr virus ZTA inhibitors, triplicate. shares compounds with EBNA-1 inhibitor. Zta-ZRE DNA binding, Cy5 fluorescence polarization. inhibition, % at 11.1 µM. 830 tested, under 10 active. AID 2328;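 active = mean inhibition over triplicates above a set limit taken from the primary EBNA-1 screen, cut at about 37% in these data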;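 also: purified full length Zta protein with Cy5 labeled ZRE DNA probe; 0% = Zta with DMSO and 100% = wells lacking Zta protein; inhibitors lower polarization by freeing the labeled DNA probe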
An asterisk follows results filed as active; x = not tested or not shown.

SMILES	ZTA DNA inh	NS3 helicase inh	EBNA-1 inhibitor	CTSL1 counter	EBNA-1 confirm	ZTA counter trip
Cn1cc(/C=C2/SC(=O)N(CC(=O)Nc3ccc4c(c3)OCO4)C2=O)c2ccccc21	3	-4	56*	-1	64*	14
Cc1ccc(N=Nc2ccc(O)c(/C=N\NC(=O)c3ccc(N)cc3)c2)cc1C	-3	9	38*	2	-6	23
CCOC(=O)c1ccoc1CSCc1ccc(C(=O)OC)o1	11	16	-1	3	x	x
COCCOC(=O)C1=C(C)OC(N)=C(C#N)C1c1ccco1 (centres undefined)	-14	4	-25	-4	x	x
CN(C)S(=O)(=O)c1cccc(NC(=O)COC(=O)/C=C/c2ccco2)c1	-8	6	-1	-5	x	x
Cc1cccc(N2CCN(S(=O)(=O)c3ccc4c(c3)CC(C)N4C(=O)C3CC3)CC2)c1C (centres undefined)	-15	-14	-5	-1	x	x
COc1cc2c(cc1OC)-c1nnc(-c3ccco3)n1C1(CCCC1)C2	0	4	-9	-1	x	x
NS(=O)(=O)c1ccc(NC(=O)c2ccc(COc3ccccc3)o2)cc1	3	0	39*	-1	20	-2
Cc1ccc(S(=O)(=O)N2CCN(C(=O)c3ccc(Cl)nc3)CC2)cc1	-6	-6	-7	4	x	x
COc1ccc(-c2ccc(C#N)c(SCC(=O)OCc3ccccc3)n2)cc1OC	-10	-11	-5	1	x	x
O=C(NCCc1c[nH]c2ccccc12)C1CCC(Cn2c(=S)[nH]c3ccccc3c2=O)CC1 (centres undefined)	15	-25	28*	0	7	-5
COC(=O)[C@H](Cc1ccccc1)NC(=O)O[C@H]1C(=O)c2ccc(OC)cc2O[C@@H]1c1ccc2c(c1)OCO2	-24	5	29*	-1	0	2
Cc1ccc(C(=O)NC(=S)Nc2ccc3[nH]c(=O)[nH]c3c2)cc1	33	1	43*	0	34*	12
COc1ccc(OCc2nc3c4c(ncn3n2)-c2ccccc2CC42CCCC2)cc1	5	1	-2	4	x	x
Cc1cc(C)n(-c2nc3ccccc3s2)n1	16	7	2	0	x	x
O=C(N/N=C/c1ccc(O)cc1)c1nc(-c2ccccc2)n(-c2ccccc2)n1	1	-7	31*	5	31*	-5
COc1ccc(C(=O)Nc2ccc(C3(C#N)CCCC3)cc2)cc1	18	-1	56*	-3	13	2
Cc1ccc(C)c(NC(=O)C(Sc2nc3ccccc3c(=O)n2CC(C)C)c2ccccc2)c1 (centres undefined)	-7	-5	32*	0	-1	2
CN(C)c1nc(-c2ccccc2)cc(C(F)(F)F)c1C#N	4	8	-8	3	x	x
COc1cccc(-c2cc(=O)c3cc(NC(=O)c4ccc(N(C)C)cc4)ccc3[nH]2)c1	0	9	42*	0	16	-2
CC1=C(c2ccc(C(C)C)cc2)S(=O)(=O)N=C1N1CCN(C(=O)c2ccco2)CC1	-11	-4	9	1	x	x
COc1ccccc1OCCOc1ccc(/C=C2\C(=N)N3N=C(S(C)(=O)=O)SC3=NC2=O)cc1	8	8	-19	1	x	x
CC1C(=O)CCCCCCCCCC2C1(N1CCOCC1)CS2(=O)=O (centres undefined)	16	-5	4	-1	x	x
CCOc1ccc(NC(=O)c2cc3cc4ccc(OC)cc4nc3o2)cc1	3	6	29*	1	45*	5
CC(C)(C)N1CC(OC(N)=O)C1	-8	3	13	2	x	x
SMILES	ZTA DNA inh	NS3 helicase inh	EBNA-1 inhibitor	CTSL1 counter	EBNA-1 confirm	ZTA counter trip
COC(=O)c1c(NC(=O)CCC(=O)O)sc2c1CCCCC2	16	3	-5	-1	x	x
Cc1cc(C)c(C)c(C(=O)COC(=O)CNC(=O)CNC(=O)c2ccco2)c1C	12	12	-5	1	x	x
O=C(CNC(=O)c1ccc(-c2ccccc2)cc1)OCc1c(F)cccc1Cl	-17	-6	44*	-2	76*	-12
Cc1ccc(S(=O)(=O)N2CCC(C(=O)N(C)C3CCS(=O)(=O)C3)CC2)cc1 (centres undefined)	-16	5	0	-3	x	x
O=C(CSc1nc2ccccc2c(=O)n1CC1CCCO1)NCC1CCCO1 (centres undefined)	-3	-2	-6	-2	x	x
COc1ccc2ccccc2c1/C=N\NC(=O)c1cccnc1	0	x	7	4	x	x
Cn1nnnc1SCc1nc2scc(-c3ccccc3)c2c(=O)[nH]1	-19	-13	-14	-4	x	x
COc1ccccc1CNC(=O)c1ccc2nc3[nH]c4ccccc4c3nc2c1	8	-18	65*	0	67*	-10
CC12CC3(C)CC(C)(C1)CC(C(=O)NC1=NCCS1)(C2)C3	0	-19	5	0	x	x
Cn1cccc1Cc1nnc(SCC(=O)Nc2ccccc2F)n1CCc1ccccc1	1	5	-3	3	x	x
CCOC(=O)c1c(-c2ccc(C)o2)csc1NC(=S)NC(=O)c1ccc(F)cc1	15	5	28*	0	26	-3
Cc1ccsc1/C=N/N=C/c1sccc1C	15	-6	-6	5	x	x
CC(C)CNC(=S)N(Cc1ccco1)Cc1cc2cc3c(cc2[nH]c1=O)OCCO3	7	4	61*	2	2	17
O=S(=O)(Nc1nc(-c2ccccc2)cs1)c1cc(Cl)ccc1Cl	21	33	31*	2	10	8
N#Cc1c(-c2cccs2)cc(C2CC2)nc1SCC(N)=O	0	0	36*	6	31*	3
CC(C)Oc1cccc(C(=O)C2CCCN(Cc3ccc4nonc4c3)C2)c1 (centres undefined)	3	4	-4	3	x	x
COc1ccc(NC(=O)CCN2CCC(C)CC2)cc1	-11	2	-20	-4	x	x
O=C(CSc1nnc(-c2ccc(Br)cc2)o1)Nc1cccc2ccccc12	-1	-1	40*	4	52*	0
COc1ccc2nc(NC(=O)CC3Oc4ccccc4NC3=O)sc2c1 (centres undefined)	9	4	56*	3	20	11
NC(=O)c1sc2nc(-c3ccccc3)ccc2c1N	-10	2	-4	0	x	x
CC(=O)Nc1ccc(NC(=O)CSc2ccc(-c3ccco3)nn2)cc1	-2	0	-1	2	x	x
Cc1ccc(S(=O)(=O)N(C)Cc2nc(-c3ccc(Br)cc3)no2)cc1	-3	-2	-9	1	x	x
Cc1nn(CC(=O)NCc2cccc3ccccc23)c(=O)c2ccccc12	1	-4	31*	8	7	0
CCC(C)c1cc(S(=O)(=O)N2CCOCC2)ccc1OC (centres undefined)	-16	4	-5	1	x	x
CCc1nnc(NC(=O)CSc2ccc(-c3nc4ccc(C)cc4[nH]3)cn2)s1	-6	-7	45*	-2	15	-2

Screens deposited in PubChem by The Scripps Research Institute Molecular Screening Center.
